Results published in paper PMC11624666 (Drug Design, Development and Therapy, 2024).
Where two headings read alike, the source gives them in different places. Each block holds one compound with its values, some of them ahead of it.

Tests used:
[1] = six clinical pharmacology studies; cited from earlier work
[2] = assay type: in vivo, healthy Chinese male subjects; conditions: male, human, plasma, po, 150 mg
Procedure, shortened: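 Two-sequence (TR/RT), two-period randomised crossover in 44 healthy males (18–50 y, BMI 19–26 kg/m2, ≥50 kg) with a 7-day washout. Each period: single oral 150 mg tablet (test or reference) under fasting, with fasting kept ≥4 h post-dose. Plasma spun at 1700 g, 10 min, 2–8°C, stored at −80°C. Assay: protein precipitation, HPLC-MS/MS, positive ion mode, calibration 10.0–5000 ng/mL.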

Effect of food: fed = assay type: in vivo, healthy Chinese male subjects; conditions: 150 mg; P < 0.05
[3] = Safety monitoring over Part A, Part B and Part C; assay type: in vivo; conditions: healthy Chinese male subjects, single dose 100 mg or 150 mg
Procedure, shortened: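 Single oral dose in a randomized two-sequence (TR/RT) crossover, two periods, 7-day washout. Part A: 100 mg fasting (n = 14). Part B: 150 mg fasting (n = 44). Part C: 150 mg after a high-fat breakfast (n = 44). TEAEs, both subject-reported and investigator-observed including lab values, were collected throughout and graded by CTCAE 5.0. Monitoring covered physical exams, vital signs, laboratory tests, 12-lead ECG and CT scans.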

[4] = ref summary of product characteristics of olaparib; cited from earlier work
[5] = Chinese patients, cited from earlier work
[6] = Japanese patients, 300 mg single dosing; cited from earlier work
[7] = previous studies; cited from earlier work
[8] = patients; cited from earlier work
[9] = FDA Adverse Event Reporting System, cited from earlier work

SMILES: O=C(c1cc(Cc2n[nH]c(=O)c3ccccc23)ccc1F)N1CCn2nc(C(F)(F)F)nc2C1 [fluzoparib]
- tolerability in healthy individuals [1]: well tolerated

- Tmax [2]: 1.5 h
- half-life [2]: 5.94 h
- difference in Tmax, fed vs fasting state (Effect of food: fed): significantly prolonged
SMILES: O=C(c1cc(Cc2n[nH]c(=O)c3ccccc23)ccc1F)N1CCN(C(=O)C2CC2)CC1 [olaparib]
- tolerability [3]: well tolerated
- Tmax delayed by high-fat, high-calorie meal [4]: 2.5 h
- mean AUC increased by high-fat, high-calorie meal [4]: approximately 8%
- arithmetic mean t1/2 ([5]; 100 mg single dosing): 7.17 h
- median Tmax ([5]; 100 mg single dosing): 1.95 h
- arithmetic mean t1/2 ([5]; 300 mg single dosing): 6.52 h
- arithmetic mean t1/2 [6]: 9.43 h
- median Tmax [6]: 1.98 h
- inter-individual variation in the AUC [7]: 55–57%
- first nausea, time after treatment initiation [8]: ≤ 1 month
- first vomiting, time after treatment initiation [8]: ≤ 2 months
- median time to first occurrence of anemia [8]: approximately 4 weeks
- adverse events received related to olaparib ([9]; 2008 through first quarter of 2023): 10,957
- adverse events connected to genotoxicity [9]: no adverse events
